A short description of data set [1]: folding enthalpy; higher = less favourable; fluorescence melt of hairpins on a sequencing array, two-state fit. To be noted: sodium 0.088 M. A digest of the protocol:
(§1)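 Folding enthalpy and melting temperature were estimated with bootstrapped two-state fits and combined across four replicates by inverse-variance weighting, with fitted temperatures raised by 9.35 °C to match UV melts. The data were Cy3 fluorescence of library hairpins, with annealed Cy3 and quencher oligos, on a sequenced MiSeq flow cell in 50 mM Na-HEPES pH 8.0, 25 mM NaCl, imaged in 2.5 °C steps up to 60 °C and normalised to pre-quench Cy3 and control constructs.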

Data set [2] is described as follows: melting temperature; fluorescence melt of hairpins on a sequencing array, two-state fit, raised by 9.35 °C to match UV melts. To be noted: sodium 0.088 M. A digest of the protocol:
as §1

GCTCTTGAAAAAGAGC ((((((....)))))): the folding enthalpy in data set [1] was -32.6 kcal/mol. The Tm in data set [2] came out at 58.1 °C.

Consider GCTCTTTCGAAAGAAAGC (((..(((....)))))), for which, in data set [1], the folding enthalpy was -13.4 kcal/mol. The Tm in data set [2] is 32.5 °C.

Take GCTGAAACGAAAGTTAGC (((..(((....)))))): the folding enthalpy in data set [1] is -20.6 kcal/mol. Further, the Tm in data set [2] was 35 °C.

As for GCTGAACCGAAAGGTAGC (((..(((....)))))), the folding enthalpy in data set [1] was -21.9 kcal/mol. The Tm in data set [2] came out at 42.1 °C.

As for GCTGAACGAAAGTTAGC (((.(((....)))))), the folding enthalpy in data set [1] is -26 kcal/mol. The Tm in data set [2] was determined as 44.1 °C.

Regarding GCTGAAGCGAAAGCTAGC (((..(((....)))))), the folding enthalpy in data set [1] is -18.6 kcal/mol. The Tm in data set [2] is 44.6 °C.

GCTGAAGGAAACTTTAGC (((.(((....))).))): the folding enthalpy in data set [1] was -29.2 kcal/mol. The Tm in data set [2] was determined as 41.5 °C.

GCTGACACGAAAGTGAGC (((..(((....)))))): the folding enthalpy in data set [1] is -18.3 kcal/mol. Further, the Tm in data set [2] was found to be 40.3 °C.

Turning to GCTGACCGAAAGGTAAGC (((.(((....))).))), in data set [1], the folding enthalpy was -33.5 kcal/mol. For the same sequence, the Tm in data set [2] worked out at 57.8 °C.

As to GCTGACGAAAGTCAGAGC ((((((....)))..))), the folding enthalpy in data set [1] is -13.4 kcal/mol. For the same sequence, the Tm in data set [2] was 55.8 °C.

Consider GCTGACGAAAGTCCAAGC ((((((....)))..))), for which the folding enthalpy in data set [1] was -16.5 kcal/mol. For the same sequence, the Tm in data set [2] is 43.5 °C.

Regarding GCTGACGAAAGTCCAGC ((((((....))).))), in data set [1], the folding enthalpy is -24.7 kcal/mol. Also, the Tm in data set [2] amounted to 54.5 °C.

Take GCTGACGGAAACACCAGC ((((..(....)..)))): the folding enthalpy in data set [1] is -13.1 kcal/mol. For the same sequence, in data set [2], the Tm was found to be 33.3 °C.

For GCTGACGGAAACGTCGGC ((.((((....)))).)), the folding enthalpy in data set [1] was -48.3 kcal/mol. In addition, the Tm in data set [2] worked out at 63.3 °C.

On to GCTGAGCCGAAAGGCAGC (((..(((....)))))), for which the folding enthalpy in data set [1] was -15.2 kcal/mol. Besides, the Tm in data set [2] worked out at 51.7 °C.

Take GCTGAGCGAAAGCACAGC ((((.((....)).)))): the folding enthalpy in data set [1] was -35.6 kcal/mol. Besides, the Tm in data set [2] was found to be 67.8 °C.

As for GCTGAGCGAAAGCCCCGC ((.(.((....)).).)), the folding enthalpy in data set [1] was -12 kcal/mol. Also, the Tm in data set [2] was found to be 35.8 °C.

As to GCTGAGCGAAAGCCCGGC ((.(.((....)).).)), in data set [1], the folding enthalpy was -20.1 kcal/mol. Besides, in data set [2], the Tm is 52.2 °C.

Turning to GCTGAGCGAAAGCGGAGC (((..((....))..))), the folding enthalpy in data set [1] is -26.9 kcal/mol. The Tm in data set [2] worked out at 62.4 °C.

With GCTGAGCGAAAGCTACGC ((..(((....)))..)), in data set [1], the folding enthalpy is -16.3 kcal/mol. The Tm in data set [2] was 44.4 °C.

Consider GCTGAGCGAAAGCTTCGC ((..(((....)))..)), for which the folding enthalpy in data set [1] is -13.4 kcal/mol. In addition, the Tm in data set [2] turned out to be 49.5 °C.

As for GCTGAGGGAAACCTTAGC (((.(((....))).))), in data set [1], the folding enthalpy was -33.7 kcal/mol. The Tm in data set [2] was found to be 47.1 °C.

On to GCTGCACGAAAGTGAAGC (((.(((....))).))), for which, in data set [1], the folding enthalpy was -36 kcal/mol. Further, the Tm in data set [2] amounted to 60.5 °C.

As to GCTGCAGCGAAAGCTAGC (((..(((....)))))), the folding enthalpy in data set [1] is -11.9 kcal/mol. In data set [2], the Tm was found to be 48.7 °C.

Consider GCTGCAGGAAACCACAGC ((((..(....)..)))), for which, in data set [1], the folding enthalpy is -24.9 kcal/mol. The Tm in data set [2] amounted to 37 °C.

In the case of GCTGCAGGAAACTGCAAC (.(((((....))))).), in data set [1], the folding enthalpy is -13.5 kcal/mol. Besides, in data set [2], the Tm was 40.9 °C.

On to GCTGCCGAAAGGCAAGC ((((((....))).))), for which the folding enthalpy in data set [1] was -19.2 kcal/mol. For the same sequence, in data set [2], the Tm worked out at 66.7 °C.

Turning to GCTGCCGAAAGGCACAGC ((((((....)))..))), in data set [1], the folding enthalpy is -13.4 kcal/mol. Moreover, the Tm in data set [2] was 48.2 °C.

Take GCTGCCGAAAGGCAGAGC ((((((....)))..))): in data set [1], the folding enthalpy was -10 kcal/mol. The Tm in data set [2] turned out to be 67.1 °C.

As to GCTGCCGAAAGGCGAAGC ((((((....)))..))), the folding enthalpy in data set [1] was -15.5 kcal/mol. In data set [2], the Tm was 49 °C.

As for GCTGCCGAAAGGCGTAGC ((((((....)))..))), the folding enthalpy in data set [1] is -17.2 kcal/mol. Moreover, the Tm in data set [2] was 50.5 °C.

GCTGCCTCGAAAGAGAGC (((..(((....)))))): the folding enthalpy in data set [1] is -14 kcal/mol. For the same sequence, the Tm in data set [2] worked out at 42.3 °C.

On to GCTGCGCGAAAGCCCGGC ((.(.((....)).).)), for which the folding enthalpy in data set [1] is -17.5 kcal/mol. In data set [2], the Tm was found to be 44.1 °C.

Regarding GCTGCGCGAAAGCCCTGC ((.(.((....)).).)), the folding enthalpy in data set [1] was -17.3 kcal/mol. Besides, the Tm in data set [2] worked out at 38.5 °C.

For GCTGCGCGAAAGCTCGGC ((.(.((....)).).)), the folding enthalpy in data set [1] was -22.4 kcal/mol. Moreover, in data set [2], the Tm stood at 48.3 °C.

Take GCTGCGCGAAAGCTTAGC (((..((....))..))): the folding enthalpy in data set [1] was -20.5 kcal/mol. Moreover, in data set [2], the Tm is 39.6 °C.
